Laboratory results reported in ChEMBL document CHEMBL4000160, “Wasabisides A-E, Lignan Glycosides from the Roots of Wasabia japonica” (J Nat Prod, 2016).

System: BT-549
Assay: Cytotoxicity against human BT549 cells after 48 hrs by SRB assay
Assay type: functional, cell-based
Conditions: BT-549, 48 h
Procedure, shortened: (§1)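 Human tumor lines from ATCC, maintained at Korea Research Institute of Chemical Technology; cytotoxicity determined by sulforhodamine B (SRB) method, reported as IC50.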

| SMILES | IC50 [µM] |
| --- | --- |
| COc1cc(C[C@@H]2C(=O)OC[C@H]2[C@@H](O)c2cc(OC)c(O[C@@H]3O[C@H](CO)[C@@H](O)[C@H](O)[C@H]3O)c(OC)c2)ccc1O | > 10 |
| O=C(O)c1ccccc1 [BENZOIC ACID] | > 10 |
| COc1cc(C(=O)O)cc(OC)c1O [SYRINGIC ACID] | > 10 |
| O=C(O)/C=C/c1ccc(O)cc1 [COUMARIC ACID] | 10 |
| COc1cc(/C=C/C(=O)O)ccc1O [FERULATE] | > 10 |
| COc1cc(C[C@@H]2C(=O)OC[C@H]2[C@@H](O[C@@H]2O[C@H](CO)[C@@H](O)[C@H](O)[C@H]2O)c2ccc(O)c(OC)c2)ccc1O | > 10 |
| COc1cc(C[C@H]2C(=O)OC[C@@H]2C(=O)c2ccc(O[C@@H]3O[C@H](CO)[C@@H](O)[C@H](O)[C@H]3O)c(OC)c2)ccc1O | > 10 |
| COc1cc(C[C@@H]2C(=O)OC[C@H]2[C@@H](O)c2ccc(O[C@@H]3O[C@H](CO)[C@@H](O)[C@H](O)[C@H]3O)c(OC)c2)ccc1O | > 10 |
| COc1cc([C@H](O)[C@@H]2COC(=O)[C@H]2Cc2ccc(O[C@@H]3O[C@H](CO)[C@@H](O)[C@H](O)[C@H]3O)c(OC)c2)ccc1O | > 10 |

System: SK-MEL-2
Assay: Cytotoxicity against human SK-MEL-2 cells after 48 hrs by SRB assay
Assay type: functional, cell-based
Conditions: SK-MEL-2, 48 h
Procedure, shortened: as §1

| SMILES | IC50 [µM] |
| --- | --- |
| COc1cc(C[C@@H]2C(=O)OC[C@H]2[C@@H](O)c2cc(OC)c(O[C@@H]3O[C@H](CO)[C@@H](O)[C@H](O)[C@H]3O)c(OC)c2)ccc1O | > 10 |
| O=C(O)c1ccccc1 [BENZOIC ACID] | > 10 |
| COc1cc(C(=O)O)cc(OC)c1O [SYRINGIC ACID] | > 10 |
| O=C(O)/C=C/c1ccc(O)cc1 [COUMARIC ACID] | > 10 |
| COc1cc(/C=C/C(=O)O)ccc1O [FERULATE] | > 10 |
| COc1cc(C[C@@H]2C(=O)OC[C@H]2[C@@H](O[C@@H]2O[C@H](CO)[C@@H](O)[C@H](O)[C@H]2O)c2ccc(O)c(OC)c2)ccc1O | > 10 |
| COc1cc(C[C@H]2C(=O)OC[C@@H]2C(=O)c2ccc(O[C@@H]3O[C@H](CO)[C@@H](O)[C@H](O)[C@H]3O)c(OC)c2)ccc1O | > 10 |
| COc1cc(C[C@@H]2C(=O)OC[C@H]2[C@@H](O)c2ccc(O[C@@H]3O[C@H](CO)[C@@H](O)[C@H](O)[C@H]3O)c(OC)c2)ccc1O | > 10 |
| COc1cc([C@H](O)[C@@H]2COC(=O)[C@H]2Cc2ccc(O[C@@H]3O[C@H](CO)[C@@H](O)[C@H](O)[C@H]3O)c(OC)c2)ccc1O | > 10 |

System: BV-2
Assay: Antineuroinflammatory activity in mouse BV2 cells assessed as inhibition of LPS-induced nitric oxide production after 24 hrs by Griess assay
Assay type: functional, cell-based
Conditions: BV-2, 24 h
Procedure, shortened: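 BV2 microglia seeded at 4 × 10^4 cells/well, exposed with or without graded compound concentrations, stimulated with LPS 100 ng/mL for 24 h. Nitrite in medium measured by mixing supernatant 1:1 with Griess reagent (0.1% N-1-naphthylethylenediamine, 1% sulfanilamide, 5% phosphoric acid), absorbance read at 570 nm after 10 min against sodium nitrite standard curve. NG-monomethyl-L-arginine positive control.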

| SMILES | IC50 [µM] |
| --- | --- |
| COc1cc(C[C@@H]2C(=O)OC[C@H]2[C@@H](O)c2cc(OC)c(O[C@@H]3O[C@H](CO)[C@@H](O)[C@H](O)[C@H]3O)c(OC)c2)ccc1O | > 50 |
| COc1cc(C[C@@H]2C(=O)OC[C@H]2[C@@H](O[C@@H]2O[C@H](CO)[C@@H](O)[C@H](O)[C@H]2O)c2ccc(O)c(OC)c2)ccc1O | > 50 |
| COc1cc(C[C@H]2C(=O)OC[C@@H]2C(=O)c2ccc(O[C@@H]3O[C@H](CO)[C@@H](O)[C@H](O)[C@H]3O)c(OC)c2)ccc1O | > 50 |
| COc1cc(C[C@@H]2C(=O)OC[C@H]2[C@@H](O)c2ccc(O[C@@H]3O[C@H](CO)[C@@H](O)[C@H](O)[C@H]3O)c(OC)c2)ccc1O | > 50 |
| COc1cc([C@H](O)[C@@H]2COC(=O)[C@H]2Cc2ccc(O[C@@H]3O[C@H](CO)[C@@H](O)[C@H](O)[C@H]3O)c(OC)c2)ccc1O | > 50 |

Continued, values first:

| IC50 [µM] | SMILES |
| --- | --- |
| > 50 | O=C(O)c1ccccc1 [BENZOIC ACID] |
| > 50 | COc1cc(C(=O)O)cc(OC)c1O [SYRINGIC ACID] |
| > 50 | O=C(O)/C=C/c1ccc(O)cc1 [COUMARIC ACID] |
| > 50 | COc1cc(/C=C/C(=O)O)ccc1O [FERULATE] |
| 17.6 | CNC(=N)NCCC[C@H](N)C(=O)O [TILARGININE] |

System: C6
Assay: Induction of nerve growth factor secretion in rat C6 cells at 20 uM after 24 hrs by ELISA relative to control
Assay type: functional
Conditions: not given
Procedure, shortened: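 C6 glioma cells (Korean Cell Line Bank) seeded 1 × 10^5 cells/well; after 24 h switched to serum-free DMEM with 20 μM compound for 24 h. NGF in conditioned medium quantified by ELISA, given as % of untreated control (100%). 6-Shogaol positive control; mean ± SD of three independent experiments.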

| SMILES | Activity [%] |
| --- | --- |
| COc1cc(C[C@@H]2C(=O)OC[C@H]2[C@@H](O)c2cc(OC)c(O[C@@H]3O[C@H](CO)[C@@H](O)[C@H](O)[C@H]3O)c(OC)c2)ccc1O | 99.4 |
| O=C(O)c1ccccc1 [BENZOIC ACID] | 114.5 |
| COc1cc(C(=O)O)cc(OC)c1O [SYRINGIC ACID] | 125.5 |
| CCCCC/C=C/C(=O)CCc1ccc(O)c(OC)c1 [SHOGAOL] | 165.7 |
| O=C(O)/C=C/c1ccc(O)cc1 [COUMARIC ACID] | 129.2 |
| COc1cc(/C=C/C(=O)O)ccc1O [FERULATE] | 110.7 |
| COc1cc(C[C@@H]2C(=O)OC[C@H]2[C@@H](O[C@@H]2O[C@H](CO)[C@@H](O)[C@H](O)[C@H]2O)c2ccc(O)c(OC)c2)ccc1O | 150.7 |
| COc1cc(C[C@H]2C(=O)OC[C@@H]2C(=O)c2ccc(O[C@@H]3O[C@H](CO)[C@@H](O)[C@H](O)[C@H]3O)c(OC)c2)ccc1O | 122.1 |
| COc1cc(C[C@@H]2C(=O)OC[C@H]2[C@@H](O)c2ccc(O[C@@H]3O[C@H](CO)[C@@H](O)[C@H](O)[C@H]3O)c(OC)c2)ccc1O | 103.3 |
| COc1cc([C@H](O)[C@@H]2COC(=O)[C@H]2Cc2ccc(O[C@@H]3O[C@H](CO)[C@@H](O)[C@H](O)[C@H]3O)c(OC)c2)ccc1O | 104.3 |

System: not listed separately
Assay: Cytotoxicity against rat C6 cells assessed as cell viability at 20 uM by MTT assay relative to control
Assay type: cell-based
Conditions: read-out: Activity
Procedure, shortened: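 C6 glioma cells seeded 1 × 10^5 cells/well, treated 24 h later in serum-free DMEM with 20 μM compound for 24 h; viability by MTT assay, expressed as % of untreated control. Mean ± SD of three independent experiments.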

| SMILES | viability at 20 µM [%] |
| --- | --- |
| COc1cc(C[C@@H]2C(=O)OC[C@H]2[C@@H](O)c2cc(OC)c(O[C@@H]3O[C@H](CO)[C@@H](O)[C@H](O)[C@H]3O)c(OC)c2)ccc1O | 102 |
| O=C(O)c1ccccc1 [BENZOIC ACID] | 96.4 |
| COc1cc(C(=O)O)cc(OC)c1O [SYRINGIC ACID] | 95.9 |
| CCCCC/C=C/C(=O)CCc1ccc(O)c(OC)c1 [SHOGAOL] | 115 |
| O=C(O)/C=C/c1ccc(O)cc1 [COUMARIC ACID] | 198 |
| COc1cc(/C=C/C(=O)O)ccc1O [FERULATE] | 95 |
| COc1cc(C[C@@H]2C(=O)OC[C@H]2[C@@H](O[C@@H]2O[C@H](CO)[C@@H](O)[C@H](O)[C@H]2O)c2ccc(O)c(OC)c2)ccc1O | 100 |
| COc1cc(C[C@H]2C(=O)OC[C@@H]2C(=O)c2ccc(O[C@@H]3O[C@H](CO)[C@@H](O)[C@H](O)[C@H]3O)c(OC)c2)ccc1O | 101 |
| COc1cc(C[C@@H]2C(=O)OC[C@H]2[C@@H](O)c2ccc(O[C@@H]3O[C@H](CO)[C@@H](O)[C@H](O)[C@H]3O)c(OC)c2)ccc1O | 98.2 |
| COc1cc([C@H](O)[C@@H]2COC(=O)[C@H]2Cc2ccc(O[C@@H]3O[C@H](CO)[C@@H](O)[C@H](O)[C@H]3O)c(OC)c2)ccc1O | 102 |

System: A549
Assay: Cytotoxicity against human A549 cells after 48 hrs by SRB assay
Assay type: functional, cell-based
Conditions: A549, 48 h
Procedure, shortened: as §1

| SMILES | IC50 [µM] |
| --- | --- |
| COc1cc(C[C@@H]2C(=O)OC[C@H]2[C@@H](O)c2cc(OC)c(O[C@@H]3O[C@H](CO)[C@@H](O)[C@H](O)[C@H]3O)c(OC)c2)ccc1O | > 10 |
| O=C(O)c1ccccc1 [BENZOIC ACID] | > 10 |
| COc1cc(C(=O)O)cc(OC)c1O [SYRINGIC ACID] | > 10 |
| O=C(O)/C=C/c1ccc(O)cc1 [COUMARIC ACID] | > 10 |
| COc1cc(/C=C/C(=O)O)ccc1O [FERULATE] | > 10 |
| COc1cc(C[C@@H]2C(=O)OC[C@H]2[C@@H](O[C@@H]2O[C@H](CO)[C@@H](O)[C@H](O)[C@H]2O)c2ccc(O)c(OC)c2)ccc1O | > 10 |
| COc1cc(C[C@H]2C(=O)OC[C@@H]2C(=O)c2ccc(O[C@@H]3O[C@H](CO)[C@@H](O)[C@H](O)[C@H]3O)c(OC)c2)ccc1O | > 10 |
| COc1cc(C[C@@H]2C(=O)OC[C@H]2[C@@H](O)c2ccc(O[C@@H]3O[C@H](CO)[C@@H](O)[C@H](O)[C@H]3O)c(OC)c2)ccc1O | > 10 |
| COc1cc([C@H](O)[C@@H]2COC(=O)[C@H]2Cc2ccc(O[C@@H]3O[C@H](CO)[C@@H](O)[C@H](O)[C@H]3O)c(OC)c2)ccc1O | > 10 |

System: SK-OV-3
Assay: Cytotoxicity against human SKOV3 cells after 48 hrs by SRB assay
Assay type: functional, cell-based
Conditions: SK-OV-3, 48 h
Procedure, shortened: as §1

| SMILES | IC50 [µM] |
| --- | --- |
| COc1cc(C[C@@H]2C(=O)OC[C@H]2[C@@H](O)c2cc(OC)c(O[C@@H]3O[C@H](CO)[C@@H](O)[C@H](O)[C@H]3O)c(OC)c2)ccc1O | > 10 |
| O=C(O)c1ccccc1 [BENZOIC ACID] | > 10 |
| COc1cc(C(=O)O)cc(OC)c1O [SYRINGIC ACID] | > 10 |
| O=C(O)/C=C/c1ccc(O)cc1 [COUMARIC ACID] | > 10 |
| COc1cc(/C=C/C(=O)O)ccc1O [FERULATE] | > 10 |
| COc1cc(C[C@@H]2C(=O)OC[C@H]2[C@@H](O[C@@H]2O[C@H](CO)[C@@H](O)[C@H](O)[C@H]2O)c2ccc(O)c(OC)c2)ccc1O | > 10 |
| COc1cc(C[C@H]2C(=O)OC[C@@H]2C(=O)c2ccc(O[C@@H]3O[C@H](CO)[C@@H](O)[C@H](O)[C@H]3O)c(OC)c2)ccc1O | > 10 |
| COc1cc(C[C@@H]2C(=O)OC[C@H]2[C@@H](O)c2ccc(O[C@@H]3O[C@H](CO)[C@@H](O)[C@H](O)[C@H]3O)c(OC)c2)ccc1O | > 10 |
| COc1cc([C@H](O)[C@@H]2COC(=O)[C@H]2Cc2ccc(O[C@@H]3O[C@H](CO)[C@@H](O)[C@H](O)[C@H]3O)c(OC)c2)ccc1O | > 10 |
